Data reported in ChEMBL document CHEMBL4393724, “Betulin-1,4-quinone hybrids: Synthesis, anticancer activity and molecular docking study with NQO1 enzyme” (Eur J Med Chem, 2019).

Assays:
Assay type in all cases: functional, cell-based; call rule not given here
[1] = tested on: SNB-19; assay: Antiproliferative activity against human SNB19 cells assessed as reduction in cell viability incubated for 72 hrs by WST1 assay
[2] = tested on: A549; assay: Antiproliferative activity against human A549 cells assessed as reduction in cell viability incubated for 72 hrs by WST1 assay
In short: (§1)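 Cells held at 37 °C under 5% CO2 and seeded at 5 × 10^4 cells/well in DMEM with 10% FCS plus streptomycin and penicillin. Compounds were dissolved in DMSO and exposed for 72 h. WST-1 formazan was read at 450 nm. IC50 was derived from the mean ± SD of at least three independent experiments run in triplicate. Cisplatin served as reference.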

[3] = tested on: C32; assay: Antiproliferative activity against human C32 cells assessed as reduction in cell viability incubated for 72 hrs by WST1 assay; in short: as §1
[4] = tested on: MCF7; assay: Antiproliferative activity against human MCF7 cells assessed as reduction in cell viability incubated for 72 hrs by WST1 assay; in short: as §1
[5] = tested on: MDA-MB-231; assay: Antiproliferative activity against human MDA-MB-231 cells assessed as reduction in cell viability incubated for 72 hrs by WST1 assay
[6] = tested on: COLO-829; assay: Antiproliferative activity against human COLO829 cells assessed as reduction in cell viability incubated for 72 hrs by WST1 assay
[7] = tested on: T47D; assay: Antiproliferative activity against human T47D cells assessed as reduction in cell viability incubated for 72 hrs by WST1 assay
[8] = Homo sapiens, A549, 72 h, read-out: IC50
[9] = Homo sapiens, C32, 72 h, read-out: IC50
[10] = Homo sapiens, MDA-MB-231, 72 h, read-out: IC50
[11] = Homo sapiens, MCF7, 72 h, read-out: IC50
[12] = Homo sapiens, COLO-829, 72 h, read-out: IC50
[13] = Homo sapiens, T47D, 72 h, read-out: IC50
[14] = Homo sapiens, SNB-19, 72 h, read-out: IC50

## C=C(COC1=C(Cl)C(=O)c2ccccc2C1=O)[C@@H]1CC[C@]2(COC(C)=O)CC[C@]3(C)[C@H](CC[C@@H]4[C@@]5(C)CC[C@H](OC(C)=O)C(C)(C)[C@@H]5CC[C@]43C)[C@@H]12
[1]; snb-19
  IC50: Not Active
[2]; [8]
  IC50: 53.9 µM
[3]; [9]
  IC50: 24.7 µM
[4]; mcf7
  IC50: Not Active
[5]; [10]
  IC50: 61.2 µM
[6]; colo-829
  IC50: Not Active
[7]; t47d
  IC50: Not Active

## C=C(COC1=C(Cl)C(=O)c2ccc(C)nc2C1=O)[C@@H]1CC[C@]2(COC(C)=O)CC[C@]3(C)[C@H](CC[C@@H]4[C@@]5(C)CC[C@H](OC(C)=O)C(C)(C)[C@@H]5CC[C@]43C)[C@@H]12
[1]; snb-19
  IC50: Not Active
[2]; [8]
  IC50: 0.84 µM
[3]; [9]
  IC50: 1.14 µM
[4]; [11]
  IC50: 0.94 µM
[5]; [10]
  IC50: 0.11 µM
[6]; [12]
  IC50: 0.12 µM
[7]; [13]
  IC50: 10.3 µM

## C=C(C)[C@@H]1CC[C@]2(COC3=C(Cl)C(=O)c4ccc(C)nc4C3=O)CC[C@]3(C)[C@H](CC[C@@H]4[C@@]5(C)CC[C@H](O)C(C)(C)[C@@H]5CC[C@]43C)[C@@H]12
[1]; snb-19
  IC50: Not Active
[2]; [8]
  IC50: 1.62 µM
[3]; [9]
  IC50: 12.7 µM
[4]; mcf7
  IC50: Not Active
[5]; [10]
  IC50: 11 µM
[6]; [12]
  IC50: 1.13 µM
[7]; [13]
  IC50: 90.4 µM

## C=C(COC1=C(Cl)C(=O)c2cccnc2C1=O)[C@@H]1CC[C@]2(COC(C)=O)CC[C@]3(C)[C@H](CC[C@@H]4[C@@]5(C)CC[C@H](OC(C)=O)C(C)(C)[C@@H]5CC[C@]43C)[C@@H]12
[1]; [14]
  IC50: 62.5 µM
[2]; [8]
  IC50: 3.3 µM
[3]; [9]
  IC50: 22.9 µM
[4]; [11]
  IC50: 11.6 µM
[5]; [10]
  IC50: 60.4 µM
[6]; [12]
  IC50: 0.13 µM
[7]; [13]
  IC50: 12.8 µM

## C=C(C)[C@@H]1CC[C@]2(COC3=C(Cl)C(=O)c4ccccc4C3=O)CC[C@]3(C)[C@H](CC[C@@H]4[C@@]5(C)CC[C@H](OC(C)=O)C(C)(C)[C@@H]5CC[C@]43C)[C@@H]12
[1]; [14]
  IC50: 3.38 µM
[2]; [8]
  IC50: 1.15 µM
[3]; [9]
  IC50: 13.8 µM
[4]; [11]
  IC50: 71.4 µM
[5]; mda-mb-231
  IC50: Not Active
[6]; [12]
  IC50: 1.08 µM
[7]; [13]
  IC50: 12.6 µM

## O=C1C(Cl)=C(Cl)C(=O)c2ccccc21 [Dichlon]
[1]; snb-19
  IC50: Not Active
[2]; a549
  IC50: Not Active
[3]; c32
  IC50: Not Active
[4]; mcf7
  IC50: Not Active
[5]; mda-mb-231
  IC50: Not Active
[6]; [12]
  IC50: 37.9 µM
[7]; t47d
  IC50: Not Active

## C=C(C)[C@@H]1CC[C@]2(COC3=C(Cl)C(=O)c4ccc(C)nc4C3=O)CC[C@]3(C)[C@H](CC[C@@H]4[C@@]5(C)CC[C@H](OC(C)=O)C(C)(C)[C@@H]5CC[C@]43C)[C@@H]12
[1]; snb-19
  IC50: Not Active
[2]; [8]
  IC50: 0.64 µM
[3]; [9]
  IC50: 1.33 µM
[4]; [11]
  IC50: 89.3 µM
[5]; [10]
  IC50: 5.88 µM
[6]; [12]
  IC50: 93.8 µM
[7]; t47d
  IC50: Not Active

## C=C(C)[C@@H]1CC[C@]2(COC(C)=O)CC[C@]3(C)[C@H](CC[C@@H]4[C@@]5(C)CC[C@H](OC6=C(Cl)C(=O)c7cccnc7C6=O)C(C)(C)[C@@H]5CC[C@]43C)[C@@H]12
[1]; snb-19
  IC50: Not Active
[2]; [8]
  IC50: 13.5 µM
[3]; c32
  IC50: Not Active
[4]; mcf7
  IC50: Not Active
[5]; mda-mb-231
  IC50: Not Active
[6]; colo-829
  IC50: Not Active
[7]; [13]
  IC50: 86.8 µM

## C#CC(=O)OC[C@]12CC[C@@H](C(=C)C)[C@@H]1[C@H]1CC[C@@H]3[C@@]4(C)CC[C@H](OC5=C(Cl)C(=O)c6ccc(C)nc6C5=O)C(C)(C)[C@@H]4CC[C@@]3(C)[C@]1(C)CC2
[1]; [14]
  IC50: 10.8 µM
[2]; [8]
  IC50: 18.4 µM
[3]; c32
  IC50: Not Active
[4]; [11]
  IC50: 18 µM
[5]; [10]
  IC50: 36.9 µM
[6]; colo-829
  IC50: Not Active
[7]; t47d
  IC50: Not Active

## C=C(C)[C@@H]1CC[C@]2(COC3=C(Cl)C(=O)c4cccnc4C3=O)CC[C@]3(C)[C@H](CC[C@@H]4[C@@]5(C)CC[C@H](OC(C)=O)C(C)(C)[C@@H]5CC[C@]43C)[C@@H]12
[1]; snb-19
  IC50: Not Active
[2]; [8]
  IC50: 14.3 µM
[3]; c32
  IC50: Not Active
[4]; [11]
  IC50: 96.8 µM
[5]; mda-mb-231
  IC50: Not Active
[6]; colo-829
  IC50: Not Active
[7]; t47d
  IC50: Not Active

## Cc1ccc2c(n1)C(=O)C(Cl)=C(Cl)C2=O
[1]; snb-19
  IC50: Not Active
[2]; a549
  IC50: Not Active
[3]; c32
  IC50: Not Active
[4]; mcf7
  IC50: Not Active
[5]; mda-mb-231
  IC50: Not Active
[6]; [12]
  IC50: 26.4 µM
[7]; t47d
  IC50: Not Active

## C=C(C)[C@@H]1CC[C@]2(COC3=C(Cl)C(=O)c4cccnc4C3=O)CC[C@]3(C)[C@H](CC[C@@H]4[C@@]5(C)CC[C@H](O)C(C)(C)[C@@H]5CC[C@]43C)[C@@H]12
[1]; snb-19
  IC50: Not Active
[2]; [8]
  IC50: 8.58 µM
[3]; c32
  IC50: Not Active
[4]; [11]
  IC50: 94.8 µM
[5]; [10]
  IC50: 80.4 µM
[6]; [12]
  IC50: 95.5 µM
[7]; [13]
  IC50: 13.2 µM

## C#CC(=O)OC[C@]12CC[C@@H](C(=C)C)[C@@H]1[C@H]1CC[C@@H]3[C@@]4(C)CC[C@H](OC5=C(Cl)C(=O)c6ccccc6C5=O)C(C)(C)[C@@H]4CC[C@@]3(C)[C@]1(C)CC2
[1]; snb-19
  IC50: Not Active
[2]; [8]
  IC50: 1.28 µM
[3]; [9]
  IC50: 1.04 µM
[4]; [11]
  IC50: 36.6 µM
[5]; [10]
  IC50: 6.77 µM
[6]; colo-829
  IC50: Not Active
[7]; [13]
  IC50: 96.1 µM

## C=C(C)[C@@H]1CC[C@]2(COC3=C(Cl)C(=O)c4ccccc4C3=O)CC[C@]3(C)[C@H](CC[C@@H]4[C@@]5(C)CC[C@H](O)C(C)(C)[C@@H]5CC[C@]43C)[C@@H]12
[1]; [14]
  IC50: 9.49 µM
[2]; [8]
  IC50: 10.6 µM
[3]; c32
  IC50: Not Active
[4]; mcf7
  IC50: Not Active
[5]; mda-mb-231
  IC50: Not Active
[6]; colo-829
  IC50: Not Active
[7]; [13]
  IC50: 1.47 µM

## C=C(C)[C@@H]1CC[C@]2(CO)CC[C@]3(C)[C@H](CC[C@@H]4[C@@]5(C)CC[C@H](O)C(C)(C)[C@@H]5CC[C@]43C)[C@@H]12 [BETULIN]
[1]; snb-19
  IC50: Not Active
[2]; [8]
  IC50: 59.7 µM
[3]; c32
  IC50: Not Active
[4]; [11]
  IC50: 43.9 µM
[5]; [10]
  IC50: 96.2 µM
[6]; colo-829
  IC50: Not Active
[7]; [13]
  IC50: 20.7 µM
